The source of these data is ChEMBL document CHEMBL4765291, “Design, synthesis and biological evaluation of novel 3,4-dihydro-2(1H)-quinolinone derivatives as potential chitin synthase inhibitors and antifungal agents” (Eur J Med Chem, 2020).

The structures appear in SMILES notation. pIC50, pKi: −log10 of the molar value. In brackets after ≈: the same amount, converted by molar mass.

As a reminder, the inhibition is how much of the control response was suppressed. Low values mean little suppression, high ones strong suppression. In general, pIC50 refers to the IC50 on a negative log10 scale, so that one unit is a factor of ten. Read a high pIC50 as a low IC50. In general, pKi refers to −log10 of the Ki, conventionally taken in molar units. A higher pKi goes with a small Ki. What is called MIC is the lowest concentration found to suppress growth.

The test system of one assay is Aspergillus flavus. The experiment in a line: Synergistic antifungal activity against Aspergillus flavus ATCC 16870 assessed as fractional inhibitory concentration index in presence of Polyoxin B by two-fold broth dilution checkerboard method. It is filed as functional.
Details: not given
The essentials: (§1)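 Checkerboard combined with two-fold broth dilution, pairing test compound with fluconazole or polyoxin B. FIC index = (MIC A combined/MIC A alone) + (MIC B combined/MIC B alone); >2 antagonistic, 1–2 additive, ≤1 synergistic. Three independent repeats.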
As to `Cc1cccc(NC(=O)/C=C/C(=O)NC2Cc3ccccc3NC2=O)c1` (centres undefined), the “fractional inhibitory concentration index (FICI)” value came out at 1.

For the next assay, the system named is Cryptococcus neoformans. In words: Synergistic antifungal activity against Cryptococcus neoformans ATCC 32719 assessed as fractional inhibitory concentration index in presence of Polyoxin B by checkerboard method. It is filed as functional.
Details: not given
The essentials:
as §1
Turning to `Cc1cccc(NC(=O)/C=C/C(=O)NC2Cc3ccccc3NC2=O)c1` (centres undefined), the “fractional inhibitory concentration index (FICI)” value turned out to be 2.

A further assay relates to Candida albicans. In words: Synergistic antifungal activity against Candida albicans ATCC 90023 assessed as fractional inhibitory concentration index in presence of Polyoxin B by checkerboard method. The assay is classed as functional.
Details: not given
In outline:
as §1
As for `Cc1cccc(NC(=O)/C=C/C(=O)NC2Cc3ccccc3NC2=O)c1` (centres undefined), the “fractional inhibitory concentration index (FICI)” value is recorded as 0.375.

The test system of the next assay is Candida albicans. The experiment in a line: Synergistic antifungal activity against Candida albicans ATCC 76615 assessed as fractional inhibitory concentration index in presence of Polyoxin B by checkerboard method.
Details: not given
The assay is classed as functional. The essentials: as §1
Turning to `Cc1cccc(NC(=O)/C=C/C(=O)NC2Cc3ccccc3NC2=O)c1` (centres undefined), the “fractional inhibitory concentration index (FICI)” value is listed as 1.

A further assay concerns Aspergillus fumigatus. In words: Synergistic antifungal activity against Aspergillus fumigatus GIMCC 3.19 assessed as fractional inhibitory concentration index in presence of Polyoxin B by checkerboard method. The assay is classed as functional.
Details: not given
In outline:
as §1
Take `Cc1cccc(NC(=O)/C=C/C(=O)NC2Cc3ccccc3NC2=O)c1` (centres undefined): the “fractional inhibitory concentration index (FICI)” value is given as 0.75.

Another assay relates to Aspergillus flavus. In words: Synergistic antifungal activity against Aspergillus flavus ATCC 16870 assessed as fractional inhibitory concentration index in presence of fluconazole by checkerboard method. The assay is classed as functional.
Details: not given
The essentials: as §1
On to `Cc1cccc(NC(=O)/C=C/C(=O)NC2Cc3ccccc3NC2=O)c1` (centres undefined), for which the “fractional inhibitory concentration index (FICI)” value is 1.5.

A further assay concerns Cryptococcus neoformans. The experiment in a line: Synergistic antifungal activity against Cryptococcus neoformans ATCC 32719 assessed as fractional inhibitory concentration index in presence of fluconazole by checkerboard method. It is filed as functional.
Details: not given
The essentials: as §1
For `Cc1cccc(NC(=O)/C=C/C(=O)NC2Cc3ccccc3NC2=O)c1` (centres undefined), the “fractional inhibitory concentration index (FICI)” value is 1.5.

A further assay relates to Candida albicans. In words: Synergistic antifungal activity against Candida albicans ATCC 90023 assessed as fractional inhibitory concentration index in presence of fluconazole by checkerboard method. The assay is classed as functional.
Details: not given
The essentials: as §1
As for `Cc1cccc(NC(=O)/C=C/C(=O)NC2Cc3ccccc3NC2=O)c1` (centres undefined), the “fractional inhibitory concentration index (FICI)” value is recorded as 0.5.

The test system of a further assay is Candida albicans. In words: Synergistic antifungal activity against Candida albicans ATCC 76615 assessed as fractional inhibitory concentration index in presence of fluconazole by checkerboard method. It is filed as functional.
Details: not given
The essentials: as §1
As for `Cc1cccc(NC(=O)/C=C/C(=O)NC2Cc3ccccc3NC2=O)c1` (centres undefined), the “fractional inhibitory concentration index (FICI)” value turned out to be 1.5.

A further assay relates to Aspergillus fumigatus. The experiment in a line: Synergistic antifungal activity against Aspergillus fumigatus GIMCC 3.19 assessed as fractional inhibitory concentration index in presence of fluconazole by checkerboard method. It is filed as functional.
Details: not given
In outline:
as §1
Turning to `Cc1cccc(NC(=O)/C=C/C(=O)NC2Cc3ccccc3NC2=O)c1` (centres undefined), the “fractional inhibitory concentration index (FICI)” value amounted to 0.75.

In another assay the test system is Candida tropicalis. The experiment in a line: Inhibition of Candida tropicalis ATCC 750 chitin synthase at 300 ug/ml using UDP-GlcNAc as substrate relative to control. The following applies: dose 300.0 µg/ml. In outline: (§2)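 Chitin synthase prepared from C. tropicalis ATCC 750 by low- and high-speed centrifugation. DMSO stocks (10 mg/mL) diluted in 50 mM Tris-HCl pH 7.5; test concentrations 300–9.375 µg/mL. Chitin synthesized in WGA-coated wells, bound with WGA-HRP, washed, developed with TMB/H2O2, stopped with 2 M H2SO4, OD read. Duplicate; polyoxin B positive control.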
The molecule `Cc1cccc(NC(=O)/C=C/C(=O)NC2Cc3ccccc3NC2=O)c1` (centres undefined) had an inhibition of 78.3%.

Tested on in another assay: not listed separately
In words: Inhibition of Candida tropicalis ATCC 750 chitin synthase using UDP-GlcNAc as substrate.
Details: not given
The essentials:
as §2
The molecule `Cc1cccc(NC(=O)/C=C/C(=O)NC2Cc3ccccc3NC2=O)c1` (centres undefined) had a pIC50 of 4.05.

Tested on in a further assay: not listed separately
The experiment in a line: Noncompetitive inhibition of Candida tropicalis ATCC 750 chitin synthase using […] as substrate by Lineweaver-Burk plot.
Details: not given
The essentials: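 Same WGA-capture chitin synthase assay, run with UDP-GlcNAc at 0.5, 1.0, 1.5 and 2.0 mM and inhibitor at 0, 0.032, 0.126 and 0.25 mM. Inhibition type read from Lineweaver-Burk plots; Ki taken from the intersection of the lines.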
Turning to `Cc1cccc(NC(=O)/C=C/C(=O)NC2Cc3ccccc3NC2=O)c1` (centres undefined), the pKi is 3.92.

The test system of the next assay is Candida albicans. The experiment in a line: Antifungal activity against Candida albicans ATCC 90023 incubated for 48 hrs by two-fold broth dilution analysis. The assay is classed as functional.
Details: not given
In outline:
(§3)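 Stock solutions in DMSO, diluted to 0.25–512 µg/mL; two-fold serial broth dilution in 96-well plates. Fungi grown on modified Sabouraud chloramphenicol agar (1% peptone, 2% glucose, […]). Incubated 48 h at 37 °C, then MIC (µg/mL) recorded. Fluconazole and polyoxin B as positive controls; each group tested in triplicate.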
For orientation: Broth dilution looks for growth in wells or tubes with falling amounts of substance.
In turn, `Cc1cccc(NC(=O)/C=C/C(=O)NC2Cc3ccccc3NC2=O)c1` (centres undefined) came in with an MIC of 1 µg/mL (≈ 2.86 µM).

A further assay has as its system Cryptococcus neoformans. The experiment in a line: Antifungal activity against Cryptococcus neoformans ATCC 32719 incubated for 48 hrs by two-fold broth dilution analysis. It is filed as functional.
Details: not given
The essentials: as §3
`Cc1cccc(NC(=O)/C=C/C(=O)NC2Cc3ccccc3NC2=O)c1` (centres undefined): the MIC was 64 µg/mL (≈ 183 µM).

A further assay relates to Aspergillus flavus. The experiment in a line: Antifungal activity against Aspergillus flavus ATCC 16870 incubated for 48 hrs by two-fold broth dilution analysis. The assay is classed as functional.
Details: not given
The essentials: as §3
`Cc1cccc(NC(=O)/C=C/C(=O)NC2Cc3ccccc3NC2=O)c1` (centres undefined) showed an MIC of 2 µg/mL (≈ 5.72 µM).

A further assay relates to Staphylococcus aureus. The experiment in a line: Antibacterial activity against methicillin-resistant Staphylococcus aureus N. 315. It is filed as functional.
Details: not given
In outline: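 Two-fold serial broth dilution in 96-well plates per national clinical standard; beef extract peptone medium (1% peptone, 0.3% beef extract, 0.5% NaCl, […]). Compounds from DMSO stock diluted to test concentrations; incubation 18–24 h. MIC recorded; each group tested independently in triplicate.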
`Cc1cccc(NC(=O)/C=C/C(=O)NC2Cc3ccccc3NC2=O)c1` (centres undefined) registered an MIC of 512 µg/mL (≈ 1470 µM).

A further assay relates to Candida albicans. In words: Antifungal activity against Candida albicans ATCC 76615 incubated for 48 hrs by two-fold broth dilution analysis. The assay is classed as functional.
Details: not given
In outline: as §3
As for `Cc1cccc(NC(=O)/C=C/C(=O)NC2Cc3ccccc3NC2=O)c1` (centres undefined), the MIC stood at 2 µg/mL (≈ 5.72 µM).

The subject of another assay is Aspergillus fumigatus. In words: Antifungal activity against Aspergillus fumigatus GIMCC 3.19 incubated for 48 hrs by two-fold broth dilution analysis. The assay is classed as functional.
Details: not given
The essentials:
as §3
For `Cc1cccc(NC(=O)/C=C/C(=O)NC2Cc3ccccc3NC2=O)c1` (centres undefined), the MIC came to 4 µg/mL (≈ 11.4 µM).

The next assay concerns Staphylococcus aureus. In words: Antibacterial activity against Staphylococcus aureus ATCC 25923. The assay is classed as functional.
Details: not given
The essentials:
(§4)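 Two-fold serial broth dilution in 96-well plates following National Committee standards; compounds tested at different concentrations. Medium: beef extract peptone (1% peptone, 0.3% beef extract, 0.5% NaCl). Incubation 18–24 h. MIC recorded; streptomycin and norfloxacin as control drugs; each group tested in triplicate.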
`Cc1cccc(NC(=O)/C=C/C(=O)NC2Cc3ccccc3NC2=O)c1` (centres undefined) displayed an MIC of 128 µg/mL (≈ 366 µM).

The test system of another assay is Bacillus subtilis. The experiment in a line: Antibacterial activity against Bacillus subtilis ATCC 6633. The assay is classed as functional.
Details: not given
In outline:
as §4
`Cc1cccc(NC(=O)/C=C/C(=O)NC2Cc3ccccc3NC2=O)c1` (centres undefined) gave a minimum inhibitory concentration (MIC) of 256 µg/mL (≈ 733 µM).

For another assay, the system named is Pseudomonas aeruginosa. The experiment in a line: Antibacterial activity against Pseudomonas aeruginosa ATCC 9027. The assay is classed as functional.
Details: not given
The essentials:
as §4
For `Cc1cccc(NC(=O)/C=C/C(=O)NC2Cc3ccccc3NC2=O)c1` (centres undefined), the MIC turned out to be 512 µg/mL (≈ 1470 µM).

In another assay the test system is Proteus vulgaris. In words: Antibacterial activity against Bacillus proteus ATCC 8427.
Details: not given
It is filed as functional. The essentials:
as §4
Take `Cc1cccc(NC(=O)/C=C/C(=O)NC2Cc3ccccc3NC2=O)c1` (centres undefined): inhibition of growth (MIC) required 256 µg/mL (≈ 733 µM).

Another assay has as its system Escherichia coli. In words: Antibacterial activity against Escherichia coli JM 109.
Details: not given
In turn, `Cc1cccc(NC(=O)/C=C/C(=O)NC2Cc3ccccc3NC2=O)c1` (centres undefined) showed an MIC of 512 µg/mL (≈ 1470 µM).
